From ChEMBL document CHEMBL1131106, “Synthesis and characterization of heteroarotinoids demonstrate structure specificity relationships” (J Med Chem, 1998)

Assays:
[1] = biological target: T1, Retinoic acid receptor beta (Homo sapiens, UniProt P10826); test: Transcriptional activation in CV-1 cells expressing RAR-beta receptor; type: cell-based
T1 sequence (P10826 whole entry): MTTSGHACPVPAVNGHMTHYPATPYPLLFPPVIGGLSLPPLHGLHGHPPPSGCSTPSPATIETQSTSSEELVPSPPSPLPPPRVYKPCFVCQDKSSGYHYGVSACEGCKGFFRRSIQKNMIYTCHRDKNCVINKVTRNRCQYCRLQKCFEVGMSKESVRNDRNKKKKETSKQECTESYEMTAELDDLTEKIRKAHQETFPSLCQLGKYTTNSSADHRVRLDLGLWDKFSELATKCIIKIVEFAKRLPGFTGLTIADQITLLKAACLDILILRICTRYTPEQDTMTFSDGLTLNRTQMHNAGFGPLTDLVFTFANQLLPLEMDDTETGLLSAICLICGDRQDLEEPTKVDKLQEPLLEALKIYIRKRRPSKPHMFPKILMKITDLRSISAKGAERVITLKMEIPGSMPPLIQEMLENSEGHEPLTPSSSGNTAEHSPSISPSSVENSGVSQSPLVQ
Method in brief: (§1)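 CV-1 cells co-transfected by calcium phosphate with receptor expression plasmid, luciferase reporter MTV-TREp-LUC (two TRE-palindromic copies; RAR assays), β-galactosidase internal control plasmid and pGEM carrier. Incubated 40 h with or without various retinoid concentrations. Luciferase read in extracts, normalized to β-galactosidase. Triplicate. Activity normalized to 9-cis-retinoic acid; EC50 = concentration giving 50% maximal response.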

[2] = biological target: T2, Retinoic acid receptor alpha (Homo sapiens, UniProt P10276); test: Transcriptional activation in CV-1 cells expressing RAR-alpha receptor; type: cell-based; method in brief: as §1
T2 sequence (P10276 whole entry): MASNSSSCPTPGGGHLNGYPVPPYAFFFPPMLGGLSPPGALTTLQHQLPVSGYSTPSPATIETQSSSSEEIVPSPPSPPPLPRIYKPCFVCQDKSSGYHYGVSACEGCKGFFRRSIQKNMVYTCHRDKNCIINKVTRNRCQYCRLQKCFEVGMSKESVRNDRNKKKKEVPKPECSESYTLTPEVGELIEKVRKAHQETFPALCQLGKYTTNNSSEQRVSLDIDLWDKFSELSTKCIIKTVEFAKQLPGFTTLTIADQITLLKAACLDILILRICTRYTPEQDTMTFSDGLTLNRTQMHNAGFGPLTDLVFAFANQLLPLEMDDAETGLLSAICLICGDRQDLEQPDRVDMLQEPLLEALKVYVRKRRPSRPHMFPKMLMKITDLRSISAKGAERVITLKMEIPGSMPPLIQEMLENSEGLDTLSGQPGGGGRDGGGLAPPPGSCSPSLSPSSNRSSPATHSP

[3] = biological target: T3, Retinoic acid receptor gamma (Homo sapiens, UniProt P13631); test: Transcriptional activation in CV-1 cells expressing RAR-gamma receptor; type: cell-based; method in brief: as §1
T3 sequence (P13631 whole entry): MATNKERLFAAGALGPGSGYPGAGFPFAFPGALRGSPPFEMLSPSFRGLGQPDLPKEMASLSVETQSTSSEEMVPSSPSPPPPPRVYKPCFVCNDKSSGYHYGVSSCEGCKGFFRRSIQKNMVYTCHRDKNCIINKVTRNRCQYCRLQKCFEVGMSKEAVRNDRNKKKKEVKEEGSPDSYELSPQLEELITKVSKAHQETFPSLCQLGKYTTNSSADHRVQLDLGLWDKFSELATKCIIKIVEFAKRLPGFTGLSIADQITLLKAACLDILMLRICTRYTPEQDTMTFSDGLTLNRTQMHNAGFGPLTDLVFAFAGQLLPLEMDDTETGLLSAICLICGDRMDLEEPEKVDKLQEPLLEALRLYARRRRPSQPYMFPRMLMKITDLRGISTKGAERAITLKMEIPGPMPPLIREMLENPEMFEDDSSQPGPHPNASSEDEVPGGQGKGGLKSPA

[4] = biological target: T4, Retinoic acid receptor RXR-alpha (Homo sapiens, UniProt P19793); test: Transcriptional activation in CV-1 cells expressing RXR-alpha receptor;not active
T4 sequence (P19793 whole entry): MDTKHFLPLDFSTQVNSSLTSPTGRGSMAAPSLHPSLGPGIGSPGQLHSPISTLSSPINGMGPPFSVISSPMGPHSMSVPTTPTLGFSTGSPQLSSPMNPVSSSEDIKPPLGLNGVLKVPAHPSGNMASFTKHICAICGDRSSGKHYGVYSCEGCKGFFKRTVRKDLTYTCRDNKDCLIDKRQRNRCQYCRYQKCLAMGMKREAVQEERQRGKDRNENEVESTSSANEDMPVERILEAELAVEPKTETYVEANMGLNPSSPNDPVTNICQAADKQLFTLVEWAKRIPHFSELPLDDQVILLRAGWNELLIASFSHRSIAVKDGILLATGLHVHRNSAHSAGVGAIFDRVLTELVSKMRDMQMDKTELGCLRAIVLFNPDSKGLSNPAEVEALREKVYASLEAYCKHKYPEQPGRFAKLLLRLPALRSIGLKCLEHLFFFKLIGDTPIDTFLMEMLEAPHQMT

[5] = biological target: T4, Retinoic acid receptor RXR-alpha; test: Transcriptional activation in CV-1 cells expressing RXR-alpha receptor
[6] = biological target: T2, Retinoic acid receptor alpha; test: Transcriptional activation in CV-1 cells expressing RAR-alpha receptor; Not active; type: cell-based; method in brief: as §1

SMILES | EC50 [1] | EC50 [2] | EC50 [3] | EC50 [4] | EC50 [5] | EC50 [6]
COC(=O)c1ccc(/C=C(\C)c2ccc3c(c2)C(C)(C)CCO3)cc1 | 140 nM | 1100 nM | 330 nM | Not Active |  | 
COC(=O)c1ccc(/C=C(\C)c2ccc3c(c2)C(C)(C)CO3)cc1 | 430 nM |  | 400 nM | Not Active |  | Not Active
C/C(=C\c1ccc(C(=O)O)cc1)c1ccc2c(c1)C(C)(C)CO2 | 320 nM | 2300 nM | 460 nM | Not Active |  | 
C/C(=C\c1ccc(C(=O)O)cc1)c1ccc2c(c1)C(C)(C)CCO2 | 190 nM | 1100 nM | 200 nM | Not Active |  | 
COC(=O)c1ccc(/C=C(\C)c2ccc3c(c2)C(C)(C)CCS3)cc1 | 110 nM | 620 nM | 84 nM | Not Active |  | 

Further lines, results first:

EC50 [1] | EC50 [2] | EC50 [3] | EC50 [4] | EC50 [5] | EC50 [6] | SMILES
18 nM | 420 nM | 30 nM | Not Active |  |  | C/C(=C\c1ccc(C(=O)O)cc1)c1ccc2c(c1)C(C)(C)CS2
43 nM | 1400 nM | 12 nM |  | 2700 nM |  | CC(/C=C/C=C(\C)c1ccc2c(c1)C(C)(C)CCS2)=C\C(=O)O
770 nM | 800 nM | 230 nM |  | 2800 nM |  | CC(/C=C/C=C(\C)c1ccc2c(c1)C(C)(C)CO2)=C\C(=O)O
1200 nM | 1000 nM | 8 nM |  | 2600 nM |  | CC(/C=C/C=C(\C)c1ccc2c(c1)C(C)(C)CS2)=C\C(=O)O
72 nM | 740 nM | 39 nM |  | 2800 nM |  | CC(/C=C/C=C(\C)c1ccc2c(c1)C(C)(C)CCO2)=C\C(=O)O
